The text below walks through data of ChEMBL document CHEMBL1142193, “Dual targeting of GyrB and ParE by a novel aminobenzimidazole class of antibacterial compounds” (2007).

For experiment [1], the system named is Staphylococcus aureus. The experiment in a line: Inhibition of RNA synthesis in Staphylococcus aureus ATCC 29213 assessed as [3H]uridine incorporation. Type of experiment: functional. The procedure, abridged: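 Log-phase cells exposed in duplicate to compound at 5x MIC; labelled-precursor uptake measured over 15 min, stopped with 10% trichloroacetic acid. Incorporation expressed as percent of untreated control (taken as 100%).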

Experiment [2] relates to Staphylococcus aureus. The experiment in a line: Inhibition of protein synthesis in Staphylococcus aureus ATCC 29213 assessed as [3H]aminoacid incorporation. In kind it is functional.
Experiment [3] concerns Staphylococcus aureus. The experiment in a line: Antibacterial activity against Staphylococcus aureus ATCC 29213 with GyrB T173N mutation after 18 to 20 hrs. Type of experiment: functional. In a few lines:
(§1)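 MICs followed CLSI guidelines. Strains were grown overnight at 35°C on solid medium. Inocula were prepared with a Prompt system. Compounds were serially diluted twofold in 100% DMSO at 200x and diluted 1:200 into medium, for a final 0.5% DMSO. Plates were incubated at 35°C for 18 to 20 h and read visually. A twofold MIC variation was taken as assay error.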

Experiment [4] has as its system Haemophilus influenzae. Description: Antibacterial activity against novobiocin-resistant Haemophilus influenzae ATCC 51907 with GyrB R140L mutation after 18 to 20 hrs. In kind it is functional. The procedure, abridged: as §1
Experiment [5] has as its system Enterococcus faecalis. The experiment in a line: Antibacterial activity against Enterococcus faecalis ATCC 29212 with GyrB T167I and ParE T169A mutation after 18 to 20 hrs. In kind it is functional. In a few lines: as §1
In experiment [6] the test system is Staphylococcus aureus. Description: Antibacterial activity against Staphylococcus aureus ATCC 29213 with GyrB T173N and GrlB T166A mutation after 18 to 20 hrs. In kind it is functional. In a few lines:
as §1

For experiment [7], the system named is Enterococcus faecalis. Description: Antibacterial activity against Enterococcus faecalis ATCC 29212 with ParE T169A mutation after 18 to 20 hrs. Type of experiment: functional. In a few lines: as §1
Experiment [8] deals with Staphylococcus aureus. The experiment in a line: Antibacterial activity against Staphylococcus aureus ATCC 29213 with GyrB T173I mutation after 18 to 20 hrs. In kind it is functional. The procedure, abridged:
as §1

The test system of experiment [9] is Streptococcus pneumoniae. Description: Antibacterial activity against Streptococcus pneumoniae ATCC BAA-255 after 18 to 20 hrs. Type of experiment: functional. The procedure, abridged: as §1
Experiment [10] concerns Haemophilus influenzae. Description: Antibacterial activity against Haemophilus influenzae ATCC 51907 with GyrB T169I mutation after 18 to 20 hrs. In kind it is functional. In a few lines:
as §1

The test system of experiment [11] is Enterococcus faecalis. The experiment in a line: Antibacterial activity against Enterococcus faecalis ATCC 29212 with GyrB T167I mutation after 18 to 20 hrs. Type of experiment: functional. In a few lines:
as §1

For experiment [12], the system named is Haemophilus influenzae. The experiment in a line: Antibacterial activity against novobiocin-resistant Haemophilus influenzae ATCC 51907 with GyrB R140C mutation after 18 to 20 hrs. Type of experiment: functional. In a few lines: as §1
Experiment [13] deals with Staphylococcus aureus. The experiment in a line: Antibacterial activity against Staphylococcus aureus ATCC 29213 without plasmid. Type of experiment: functional.
Experiment [14] has as its system Enterococcus faecalis. Description: Antibacterial activity against Enterococcus faecalis ATCC 29212 with GyrB T167A mutation after 18 to 20 hrs. Type of experiment: functional. The procedure, abridged: as §1
Experiment [15] has as its system Staphylococcus aureus. Description: Antibacterial activity against Staphylococcus aureus ATCC 29213 with GyrB T173N mutation without plasmid. In kind it is functional.
Experiment [16] relates to Staphylococcus aureus. Description: Antibacterial activity against Staphylococcus aureus ATCC 29213 carrying plasmid expressing GyrB R144I mutant. Type of experiment: functional.
Experiment [17] has as its system Staphylococcus aureus. The experiment in a line: Antibacterial activity against Staphylococcus aureus ATCC 29213 after 18 to 20 hrs. In kind it is functional. In a few lines: as §1
In experiment [18] the test system is Streptococcus pneumoniae. The experiment in a line: Antibacterial activity against Streptococcus pneumoniae ATCC BAA-255 with ParE T172A mutation after 18 to 20 hrs. Type of experiment: functional. The procedure, abridged: as §1
Experiment [19] concerns Staphylococcus aureus. The experiment in a line: Antibacterial activity against Staphylococcus aureus ATCC 29213 carrying plasmid expressing GyrB T173I mutant. Type of experiment: functional.
For experiment [20], the system named is Staphylococcus aureus. Description: Antibacterial activity against novobiocin-resistant Staphylococcus aureus ATCC 29213 with GyrB R144I mutation after 18 to 20 hrs. Type of experiment: functional. The procedure, abridged:
as §1

Experiment [21] concerns Haemophilus influenzae. Description: Antibacterial activity against Haemophilus influenzae ATCC 51907 after 18 to 20 hrs. Type of experiment: functional. The procedure, abridged: as §1
Experiment [22] deals with Staphylococcus aureus. Description: Antibacterial activity against Staphylococcus aureus ATCC 29213 with GyrB R144I mutation without plasmid. In kind it is functional.
Experiment [23] has as its system Staphylococcus aureus. Description: Antibacterial activity against Staphylococcus aureus ATCC 29213 carrying plasmid expressing GyrB T173N mutant. In kind it is functional.
Experiment [24] relates to Staphylococcus aureus. Description: Antibacterial activity against Staphylococcus aureus ATCC 29213 carrying plasmid expressing wild type GyrB. In kind it is functional.
The subject of experiment [25] is Haemophilus influenzae. Description: Antibacterial activity against novobiocin-resistant Haemophilus influenzae ATCC 51907 with GyrB R140H mutation after 18 to 20 hrs. Type of experiment: functional. The procedure, abridged:
as §1

Experiment [26] concerns Streptococcus pneumoniae. Description: Antibacterial activity against Streptococcus pneumoniae ATCC BAA-255 with ParE T172I mutation after 18 to 20 hrs. In kind it is functional. In a few lines: as §1
For experiment [27], the system named is Enterococcus faecalis. Description: Antibacterial activity against Enterococcus faecalis ATCC 29212 after 18 to 20 hrs. Type of experiment: functional. The procedure, abridged:
as §1

Experiment [28] has as its system Streptococcus pneumoniae. The experiment in a line: Antibacterial activity against Streptococcus pneumoniae ATCC BAA-255 with GyrB T172A and ParE T172A mutation after 18 to 20 hrs. Type of experiment: functional. In a few lines:
as §1

The subject of experiment [29] is Escherichia coli. The experiment in a line: Reduction in steady-state levels of supercoiled pUC18 in Escherichia coli CAG12184 tolC mutant. In kind it is functional, organism-based. The procedure, abridged: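 Cells carrying pUC18 grown at 37°C in caMHB with 100 µg/ml ampicillin to OD600 0.5, then exposed 1 h at 37°C with shaking to a twofold dilution series spanning the MIC. Plasmid isolated, concentrated, run on 1% TBE-agarose alongside supercoiled markers for 16 h, stained with ethidium bromide.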

The subject of experiment [30] is Staphylococcus aureus. Description: Antibacterial activity against Staphylococcus aureus ATCC 29213 with GyrB T173I mutation without plasmid. In kind it is functional.
Experiment [31] concerns Streptococcus pneumoniae. Description: Antibacterial activity against novobiocin-resistant Streptococcus pneumoniae ATCC BAA-255 with GyrB S127L mutation after 18 to 20 hrs. Type of experiment: functional. The procedure, abridged: as §1
Experiment [32] deals with Enterococcus faecalis. Description: Antibacterial activity against Enterococcus faecalis ATCC 29212 with GyrB T167A and ParE T169A mutation after 18 to 20 hrs. Type of experiment: functional. In a few lines: as §1
Experiment [33] deals with Staphylococcus aureus. The experiment in a line: Antibacterial activity against Staphylococcus aureus ATCC 29213 with GyrB T173I and GrlB T166A mutation after 18 to 20 hrs. In kind it is functional. In a few lines: as §1

Converted amounts (≈) assume the structure as drawn. The source made the active and inactive calls. The rule behind the calls is not given here.

With `CO[C@H]1/C=C/O[C@@]2(C)Oc3c(C)c(O)c4c(O)c(c(/C=N/N5CCN(C)CC5)c(O)c4c3C2=O)NC(=O)/C(C)=C\C=C\[C@H](C)[C@H](O)[C@@H](C)[C@@H](O)[C@@H](C)[C@H](OC(C)=O)[C@@H]1C`, the outcome in experiment [1] and in experiment [2] was Active.
Take `CCNC(=O)Nc1nc2cc(-c3cccnc3)cc(-c3ncccc3F)c2[nH]1`: the MIC was 0.5 mg/L (≈ 1.33 µM) in [3]; 1 mg/L (≈ 2.66 µM) in [4]; 1 mg/L (≈ 2.66 µM) in experiment [5]; over 8 mg/L in experiment [6]; 0.064 mg/L (≈ 0.17 µM) in experiment [7]; 0.5 mg/L (≈ 1.33 µM) in experiment [8]. For the same compound, the MIC in experiment [9] was 0.004 mg/L (≈ 0.0106 µM); in experiment [10], over 64 mg/L; in [11], 0.064 mg/L (≈ 0.17 µM); in [12], 1 mg/L (≈ 2.66 µM); in experiment [13], 0.06 mg/L (≈ 0.159 µM); in experiment [14], 0.032 mg/L (≈ 0.085 µM). Moreover, the MIC in [15] came to 0.25 mg/L (≈ 0.664 µM); in experiment [16] it was 0.06 mg/L (≈ 0.159 µM); in experiment [17], 0.03 mg/L (≈ 0.0797 µM); in [18], 0.016 mg/L (≈ 0.0425 µM); in experiment [19], 0.13 mg/L (≈ 0.345 µM); in experiment [20], 0.06 mg/L (≈ 0.159 µM). In addition, the MIC stood at 1 mg/L (≈ 2.66 µM) in experiment [21]; 0.06 mg/L (≈ 0.159 µM) in [22]; 0.25 mg/L (≈ 0.664 µM) in [23]; 0.06 mg/L (≈ 0.159 µM) in [24]; 1 mg/L (≈ 2.66 µM) in [25]; 0.016 mg/L (≈ 0.0425 µM) in experiment [26]. Besides, the MIC in experiment [27] turned out to be 0.032 mg/L (≈ 0.085 µM); in experiment [28], 0.25 mg/L (≈ 0.664 µM); in [30], 0.25 mg/L (≈ 0.664 µM); in experiment [31], 0.002 mg/L (≈ 0.00531 µM); in experiment [32], 0.5 mg/L (≈ 1.33 µM); in experiment [33], 4 mg/L (≈ 10.6 µM). In addition, the Activity result in experiment [29] is “Dose-dependent effect”.
